{"data": "Published values of several laboratories", "HTR2B": "5-hydroxytryptamine receptor 2B (HTR2B, Homo sapiens, UniProt P41595)", "note": "Protocols differ between the studies behind these lines."}
{"SMILES": "CN1CCC[C@H]1c1cccnc1", "target": "HTR2B", "observed": "ligand displacement", "tested at": "50 µM", "measurement": "inhibition", "result": "-8.78%"}
{"SMILES": "COc1cc2c3c(c1OC)-c1c(OC)ccc(Cl)c1CC3N(C)CC2 (racemic)", "target": "HTR2B", "observed": "ligand displacement", "technique": "radioligand", "tested at": "10 µM", "measurement": "inhibition", "result": "87%"}
{"SMILES": "[2H]c1c([2H])c([C@]2([2H])CCCN2C(=O)C(C)(C)Oc2ccc3cn[nH]c3c2)c([2H])c([2H])c1C([2H])([2H])[2H]", "target": "Serine/threonine-protein kinase Nek6 (NEK6, Homo sapiens, UniProt Q9HC98)", "observed": "binding", "technique": "competition with immobilised ligand", "tested at": "1 µM", "measurement": "remaining binding", "result": "100%"}
{"SMILES": "CC[C@H](C)[C@H](NC(=O)[C@H](CO)NC(=O)[C@H](Cc1ccc(O)cc1)NC(=O)[C@H](CC(=O)O)NC(=O)[C@H](CO)NC(=O)[C@@H](NC(=O)[C@H](Cc1ccccc1)NC(=O)[C@@H](NC(=O)CNC(=O)[C@H](CCC(=O)O)NC(=O)[C@@H](C)NC(=O)[C@@H](N)Cc1ccc(O)cc1)[C@@H](C)O)[C@@H](C)CC)C(=O)N[C@@H](C)C(=O)N[C@@H](CCSC)C(=O)N[C@@H](CC(=O)O)C(=O)N[C@@H](CCCCN)C(=O)N[C@H](C(=O)N[C@@H](Cc1c[nH]cn1)C(=O)N[C@@H](CCC(N)=O)C(=O)N[C@@H](CCC(N)=O)C(=O)N[C@@H](CC(=O)O)C(=O)N[C@@H](Cc1ccccc1)C(=O)N[C@H](C(=O)N[C@@H](CC(N)=O)C(=O)N[C@@H](Cc1c[nH]c2ccccc12)C(=O)N[C@@H](CC(C)C)C(=O)N[C@@H](CC(C)C)C(=O)N[C@@H](C)C(=O)N[C@@H](CCC(N)=O)C(=O)NCC(=O)N1CCC[C@H]1C(=O)N[C@@H](CO)C(=O)N[C@@H](CO)C(=O)NCC(=O)N[C@@H](C)C(=O)N1CCC[C@H]1C(=O)N1CCC[C@H]1C(=O)N1CCC[C@H]1C(=O)N[C@@H](CO)C(=O)N[C@@H](CCCCN)C(N)=O)C(C)C)[C@@H](C)CC", "target": "Glucagon receptor (Mus musculus, UniProt Q61606)", "observed": "cAMP", "mode": "agonist", "measurement": "Emax", "result": "< 20%"}
{"SMILES": "c1cncc([C@@H]2CCCN2)c1", "target": "Neuronal acetylcholine receptor; alpha3/beta4 (Rattus norvegicus, UniProt P04757+P12392)", "observed": "ligand displacement", "technique": "radioligand", "tested at": "50 µM", "measurement": "inhibition", "result": "69.1%"}
{"SMILES": "COc1cc2c3c(c1OC)-c1c(OC)ccc(O)c1CC3N(C)CC2 (stereo not shown)", "target": "HTR2B", "observed": "ligand displacement", "technique": "radioligand", "tested at": "10 µM", "measurement": "inhibition", "result": "86%"}
{"SMILES": "CC(C)CC(=O)OC[C@H]1O[C@@](C#N)(c2ccc3c(N)ncnn23)[C@H](O)[C@@H]1O", "target": "Prostaglandin G/H synthase 1 (PTGS1, Homo sapiens, UniProt P23219)", "observed": "enzyme activity", "mode": "inhibitor", "tested at": "20 µM", "measurement": "inhibition", "result": "6%"}
{"SMILES": "Nc1ncnc2c1ncn2[C@@H]1O[C@H](C[C@@H](N)CC[C@H](N)C(=O)O)[C@@H](O)[C@H]1O", "target": "mRNA cap guanine-N(7) methyltransferase (RNMT, Homo sapiens, UniProt O43148)", "observed": "enzyme activity", "mode": "inhibitor", "tested at": "3.125 µM", "measurement": "inhibition", "result": "40.9%"}
{"SMILES": "COc1cc2c3c(c1OC)-c1c(cccc1OC)CC3N(C)CC2 (racemic)", "target": "HTR2B", "observed": "ligand displacement", "technique": "radioligand", "tested at": "10 µM", "measurement": "inhibition", "result": "86%"}
{"SMILES": "COc1cc(C(F)(F)F)c(OC)cc1C1CCCNC1 (stereo not shown)", "target": "HTR2B", "observed": "G protein activation", "mode": "agonist", "technique": "BRET", "measurement": "Emax", "result": "84%"}
